Results from ChEMBL document CHEMBL2062518, “Total synthesis and biological evaluation of transvalencin Z” (J Nat Prod, 2012).

test system: Mycobacterium tuberculosis variant bovis BCG; assay: Antimicrobial activity against Mycobacterium bovis BCG TMC1011 Pasteur ATCC 35734 after 24 to 48 hrs; format: functional
Procedure, shortened: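 Streaked from frozen glycerol stock onto nutrient agar (1.5% agar), 37 °C, 24 h. Single colonies were grown in nutrient broth to OD600 1.0 and diluted to OD600 0.003. Cells were exposed to compound at varying concentrations from DMSO stocks (1% DMSO). Growth was read at 600 nm at 24 and 48 h, with 690 nm background subtracted and normalised to DMSO controls.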

Compound | MIC99
O=CNCCCC[C@H](NC(=O)[C@@H]1COC(c2ccccc2O)=N1)C(=O)O | > 100 µM
O=CNCCCC[C@@H](NC(=O)[C@H]1COC(c2ccccc2O)=N1)C(=O)O | > 100 µM
O=CNCCCC[C@H](NC(=O)[C@H]1COC(c2ccccc2O)=N1)C(=O)O | > 100 µM
O=CNCCCC[C@@H](NC(=O)[C@@H]1COC(c2ccccc2O)=N1)C(=O)O | > 100 µM
